Results published in article PMC2717697 (The Journal of General Physiology, 2009).
Changes are numbered by the printed parent chain.

How the values were obtained:
Assay type in all cases: cell-based
[1] = target: T1, E363Q mutant CNGA1 channel (Bos taurus, UniProt Q00194, E363Q); assay: Block of E363Q single-channel currents by extracellular Mg^2+
T1 sequence (Q00194 1-690 E363Q): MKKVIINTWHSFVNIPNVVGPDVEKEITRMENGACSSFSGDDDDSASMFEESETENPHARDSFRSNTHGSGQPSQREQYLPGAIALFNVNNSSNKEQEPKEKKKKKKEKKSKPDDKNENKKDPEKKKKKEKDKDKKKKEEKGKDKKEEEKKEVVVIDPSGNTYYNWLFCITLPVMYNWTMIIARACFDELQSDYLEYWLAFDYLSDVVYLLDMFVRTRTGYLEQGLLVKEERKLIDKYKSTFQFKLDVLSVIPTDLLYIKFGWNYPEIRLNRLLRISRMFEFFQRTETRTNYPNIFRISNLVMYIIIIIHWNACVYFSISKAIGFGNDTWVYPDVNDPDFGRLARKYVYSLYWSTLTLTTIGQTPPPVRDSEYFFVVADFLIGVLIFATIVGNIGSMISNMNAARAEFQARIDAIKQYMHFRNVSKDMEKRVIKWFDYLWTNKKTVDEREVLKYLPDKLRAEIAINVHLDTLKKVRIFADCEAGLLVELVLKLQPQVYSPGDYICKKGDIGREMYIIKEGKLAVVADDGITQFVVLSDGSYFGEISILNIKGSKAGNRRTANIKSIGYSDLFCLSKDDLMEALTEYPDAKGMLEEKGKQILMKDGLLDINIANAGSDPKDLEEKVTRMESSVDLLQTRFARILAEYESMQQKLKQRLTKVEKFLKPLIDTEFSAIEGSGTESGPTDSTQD
In short: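 Xenopus laevis oocytes were collagenase-defolliculated, cRNA-injected, and kept at 18°C. […] E363Q single-channel currents were recorded at 120 or −120 mV with or without 0.1 mM extracellular Mg2+, one patch per trace. Filtering was 1 kHz and sampling 10 kHz. Amplitudes are mean ± SEM, n = 5–20.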

[2] = test system: WT and E363Q CNGA1 channels; settings: fit of Eq. 1 to G-V relations 10 to 200 mV, WT and E363Q together
[3] = target: T1, E363Q mutant CNGA1 channel
wild-type CNGA1 channels = target: T2, wild-type CNGA1 channels (Bos taurus, UniProt Q00194)
T2 sequence (Q00194 1-690): T1 sequence (Q00194 1-690 E363Q) with Q363E

[4] = target: T3, wild-type (WT) CNGA1 channel (Bos taurus, UniProt Q00194); assay: Voltage-dependent block by intracellular PhTx, wild type
T3 sequence (Q00194 1-690): T1 sequence (Q00194 1-690 E363Q) with Q363E
In short: (§1)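 WT or mutant CNGA1 cRNA was injected into collagenase-defolliculated Xenopus oocytes. […] I-V curves were taken from −80 mV holding with steps of −200 to 200 mV in 10-mV increments. No-cGMP currents were subtracted as background. Recordings were made with or without 10 µM intracellular PhTx, and fraction unblocked (I/Io) was reported as mean ± SEM, n = 4–6.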

[5] = target: T4, I386A mutant CNGA1 channel (Bos taurus, UniProt Q00194, I386A); assay: Voltage-dependent block by intracellular PhTx, I386A
T4 sequence (Q00194 1-690 I386A): T1 sequence (Q00194 1-690 E363Q) with Q363E, I386A
In short: as §1

[6] = target: T5, T389A mutant CNGA1 channel (Bos taurus, UniProt Q00194, T389A); assay: Voltage-dependent block by intracellular PhTx, T389A
T5 sequence (Q00194 1-690 T389A): T1 sequence (Q00194 1-690 E363Q) with Q363E, T389A
In short: as §1

[7] = target: T6, V384A mutant CNGA1 channel (Bos taurus, UniProt Q00194, V384A); assay: Voltage-dependent block by intracellular PhTx, V384A
T6 sequence (Q00194 1-690 V384A): T1 sequence (Q00194 1-690 E363Q) with Q363E, V384A
In short: as §1

[8] = target: T7, I390A mutant CNGA1 channel (Bos taurus, UniProt Q00194, I390A); assay: Voltage-dependent block by intracellular PhTx, I390A
T7 sequence (Q00194 1-690 I390A): T1 sequence (Q00194 1-690 E363Q) with Q363E, I390A
In short: as §1

[9] = target: T8, F387A mutant CNGA1 channel (Bos taurus, UniProt Q00194, F387A); assay: Voltage-dependent block by intracellular PhTx, F387A
T8 sequence (Q00194 1-690 F387A): T1 sequence (Q00194 1-690 E363Q) with Q363E, F387A
In short: as §1

[10] = read-out: appKd, Boltzmann fit of I/Io at 10 µM intracellular PhTx
[11] = valence of block, Boltzmann fit

## [Mg+2] [Mg^2+]
[1]; read-out: estimated Ki, −120 mV, estimated from 37% reduction at 100 µM
  Ki: 170000 nM
[1]; −120 mV, 100 µM external Mg^2+
  reduction of single-channel current amplitude: 37%

## Nc1nc2c(ncn2[C@@H]2O[C@@H]3COP(=O)(O)O[C@H]3[C@H]2O)c(=O)[nH]1 [cGMP, cyclic GMP]
[2]
  Hill coefficient (n): 1.44 ± 0.06
[2]; read-out: KL
  Kd: 78000 ± 4000 nM
[3]
  valence factor of KL: −0.1
[3]; common to 40 and 200 mV
  Hill coefficient (n): 1.44 ± 0.01
wild-type CNGA1 channels
  valence factor of KL: 0.04
wild-type CNGA1 channels; common to −200 and 200 mV
  Hill coefficient (n): 1.48 ± 0.03
wild-type CNGA1 channels; over 400 mV (−200 to 200 mV)
  variation of KL: twofold

## philanthotoxin [PhTx]
[4]; [10]
  Kd: 1600 nM
[4]; [11]
  Z: 2.48 ± 0.07
[5]; [10]
  Kd: 830 nM
[5]; [11]
  Z: 2.55 ± 0.07
[6]; [10]
  Kd: 1600 nM
[6]; [11]
  Z: 2.25 ± 0.06
[7]; [10]
  Kd: 3500 nM
[7]; [11]
  Z: 2.81 ± 0.09
[8]; [10]
  Kd: 1200 nM
[8]; [11]
  Z: 2.67 ± 0.08
[9]; [10]
  Kd: 52000 nM
[9]; [11]
  Z: 0.96 ± 0.02
